Measured values published in paper PMC3288193 (Clinical Immunology (Orlando, Fla.), 2011).

Key:
[1] = test system: purified Class II molecules (DRB1*0101, DRB1*0301, DRB1*0401, DRB1*0701, DRB1*1501); test: Competition-based class II HLA binding assay; set-up: species or system human; settings: test peptide 100 μM; average of 5 DRB1 alleles; Fig. 2
Method in brief: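 Non-biotinylated test peptides (HPLC-purified ≥80%) at 100 μM competed against biotinylated standard peptide (0.1 μM) for purified class II molecules (50 nM), 24 h at 37°C. Complexes were captured on ELISA plates with pan anti-class II L243, then incubated with europium-streptavidin for 1 h at RT, developed 15–20 min, and read by TRF. Triplicates. Percent inhibition per allele was averaged across five alleles.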

[2] = test system: LN cells of hemophilic FVIII KO E16 mice (H-2b); test: T cell proliferation of LN cells from peptide-immunized E16 mice; format: in vivo, mouse; settings: LN cells stimulated with 2191 in presence of competitor ORG peptides over a range of concentrations, Appendix Fig. 1
[3] = test system: LN cells of HLA-DR4 (DRB1*0401) transgenic mice; test: T cell proliferation of LN cells from peptide-immunized DR4 mice; format: in vivo, mouse; settings: DR4 mice immunized with mixture of 2231-M1, -M2, -M3, 3 μg each in CFA; Fig. 5C
Method in brief: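 Mixed peptides (3 μg each in CFA) were injected subcutaneously via hind footpad and tail base. After two weeks, pooled draining inguinal/popliteal LN cells (0.5×10^6/well) were stimulated 48 h with ORG or MOD peptides (0, 1, 3, 10 μg/ml) in RPMI 1640 with 2% FBS and 0.5% hemophilic mouse serum. Cells were pulsed with 1 μCi [3H]-thymidine for 16–20 h and beta-counted. Results are background-subtracted ΔCPM, mean ± SEM of triplicates.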

Substance | effect of modification on average HLA binding versus ORG peptide [1] | effect of competitor ORG peptides on 2191-O-specific proliferation [2] | HLA binding, average across HLA alleles (rank among ORG peptides) [1] | de novo immunogenicity of MOD peptides (T cell proliferation) [3]
2191-M1: modified (MOD) version of 2191-O with one substitution, F2196G (TASSYGTNMFATWSPSKARL) | only moderately reduced binding | – | – | –
2191-O: original (ORG) human FVIII C2 domain epitope cluster peptide, amino acid positions 2191–2210 (TASSYFTNMFATWSPSKARL) | – | not affected by the presence of competitor ORG peptides | bound strongest | –
2231-M1: modified (MOD) version of 2231-O with F2234G mutation (QVDGQKTMKVTGVTTQGVKSL) | lower HLA binding | – | – | significantly lower
